In ChEMBL document CHEMBL1914430, “Synthesis of some new 1,3,5-trisubstituted pyrazolines bearing benzene sulfonamide as anticancer and anti-inflammatory agents” (Bioorg Med Chem Lett, 2011):

How the values were obtained:
Type in all cases: functional
Rattus norvegicus [1] = test: Antiinflammatory activity in Wistar rat assessed as inhibition of carrageenan-induced hind paw edema at 20 mg/kg, po administered 30 mins before carrageenan challenge measured after 3 hrs by plethysmometer
Method in brief: (§1)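 Wistar rats of either sex, 150–175 g, fasted 16 h, n = 6 per group. Compound given orally at 20 mg/kg as a suspension in 1% CMC in water (10 mL/kg); controls got vehicle only. After 30 min, 0.1 mL of 1% carrageenan in saline was injected subplantar into the left hind paw. Paw volume was measured by plethysmometer at 0, 3 and 5 h. Inhibition = (1 − Vt/Vc) × 100, reported as mean ± SEM.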

Rattus norvegicus [2] = test: Antiinflammatory activity in Wistar rat assessed as inhibition of carrageenan-induced hind paw edema at 20 mg/kg, po administered 30 mins before carrageenan challenge measured after 5 hrs by plethysmometer; method in brief: as §1
CCRF-CEM = test: Anticancer activity against human CCRF-CEM cells after 48 hrs
Method in brief: (§2)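 NCI Drug Evaluation Branch 60-cell-line screen across leukemia, melanoma, lung, colon, CNS, ovarian, renal, prostate and breast panels. The incubation period is 48 h. Parameters are derived from dose–response data: GI50 is the concentration giving 50% decrease in net growth, TGI is total growth inhibition, and LC50 is net 50% loss of initial cells. Values beyond the tested range are reported as greater or less than the maximum or minimum concentration.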

K562 = test: Anticancer activity against human K562 cells after 48 hrs; conditions: K562, 48 h; method in brief: as §2
A549 = test: Anticancer activity against human A549 cells after 48 hrs; conditions: A549, 48 h; method in brief: as §2
EKVX = test: Anticancer activity against human EKVX cells after 48 hrs; method in brief: as §2
NCI-H226 = test: Anticancer activity against human NCI-H226 cells after 48 hrs; conditions: NCI-H226, 48 h
Method in brief: (§3)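 NCI 60-line panel protocol with a 48 h incubation. Per line: GI50 = concentration giving 50% decrease in net cell growth; TGI = total growth inhibition; LC50 = net 50% loss of initial cells. When the level was not reached or was exceeded, the value is given as greater or less than the highest or lowest concentration tested.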

NCI-H23 = test: Anticancer activity against human NCI-H23 cells after 48 hrs; conditions: NCI-H23, 48 h; method in brief: as §3
NCI-H460 = test: Anticancer activity against human NCI-H460 cells after 48 hrs; conditions: NCI-H460, 48 h; method in brief: as §3
HCC 2998 = test: Anticancer activity against human HCC2998 cells after 48 hrs; conditions: HCC 2998, 48 h; method in brief: as §2
HCT-15 = test: Anticancer activity against human HCT15 cells after 48 hrs; conditions: HCT-15, 48 h; method in brief: as §2
KM12 = test: Anticancer activity against human KM12 cells after 48 hrs; conditions: KM12, 48 h; method in brief: as §2
SW-620 = test: Anticancer activity against human SW620 cells after 48 hrs; conditions: SW-620, 48 h; method in brief: as §3
SF-268 = test: Anticancer activity against human SF268 cells after 48 hrs; conditions: SF-268, 48 h; method in brief: as §3
SF-539 = test: Anticancer activity against human SF539 cells after 48 hrs; conditions: SF-539, 48 h; method in brief: as §3
SNB-75 = test: Anticancer activity against human SNB75 cells after 48 hrs; conditions: SNB-75, 48 h; method in brief: as §3
MDA-MB-435 = test: Anticancer activity against human MDA-MB-435 cells after 48 hrs; conditions: MDA-MB-435, 48 h; method in brief: as §2
SK-MEL-2 = test: Anticancer activity against human SK-MEL-2 cells after 48 hrs; conditions: SK-MEL-2, 48 h; method in brief: as §3
SK-MEL-28 = test: Anticancer activity against human SK-MEL-28 cells after 48 hrs; conditions: SK-MEL-28, 48 h; method in brief: as §3
UACC-62 = test: Anticancer activity against human UACC62 cells after 48 hrs; conditions: UACC-62, 48 h
Method in brief: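 NCI ~60 human tumour cell line panel with a 48 h incubation. GI50 is the concentration giving a 50% fall in net growth, TGI gives total growth inhibition, and LC50 gives a net 50% loss of initial cells. An effect not reached or exceeded is reported as greater or less than the highest or lowest concentration tested.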

IGROV-1 = test: Anticancer activity against human IGROV1 cells after 48 hrs; conditions: IGROV-1, 48 h; method in brief: as §2
OVCAR-3 = test: Anticancer activity against human OVCAR3 cells after 48 hrs; conditions: OVCAR-3, 48 h; method in brief: as §3
OVCAR-4 = test: Anticancer activity against human OVCAR4 cells after 48 hrs; conditions: OVCAR-4, 48 h; method in brief: as §3
NCI/ADR-RES = test: Anticancer activity against human NCI/ADR-RES cells after 48 hrs; method in brief: as §3
SK-OV-3 = test: Anticancer activity against human SKOV3 cells after 48 hrs; conditions: SK-OV-3, 48 h; method in brief: as §3
786-0 = test: Anticancer activity against human 786-0 cells after 48 hrs; conditions: 786-0, 48 h; method in brief: as §2
A498 = test: Anticancer activity against human A498 cells after 48 hrs; conditions: A498, 48 h; method in brief: as §2
RXF 393 = test: Anticancer activity against human RXF393 cells after 48 hrs; conditions: RXF 393, 48 h; method in brief: as §3
MCF7 = test: Anticancer activity against human MCF7 cells after 48 hrs; conditions: MCF7, 48 h; method in brief: as §2
[3] = read-out: LC50 (the source's name)

Cc1cc(O)c(C2=NN(c3ccc(S(N)(=O)=O)cc3)C(c3ccccc3Cl)C2)cc1Cl (centres undefined)
inhibition in vivo at 20 mg/kg (Rattus norvegicus [1]): 55.3% | inhibition in vivo at 20 mg/kg (Rattus norvegicus [2]): 71.4% | GI50 (CCRF-CEM): 4.81 µM | LC50 (concentration causing net 50% loss of initial cells) (CCRF-CEM): > 100 µM | TGI (CCRF-CEM): > 100 µM | GI50 (K562): 3.26 µM | LC50 (concentration killing 50% of initial cells) (K562): > 100 µM | GI50 (A549): 3.82 µM | LC50 (net 50% loss of initial cells) (A549): > 100 µM | TGI (A549): 19.3 µM | GI50 (EKVX): 1.95 µM | TGI (EKVX): 4.6 µM | CC50 (EKVX; [3]): > 100 µM | GI50 (NCI-H226): 3.03 µM | TGI (NCI-H226): 9.44 µM | CC50 (NCI-H226; [3]): > 100 µM | GI50 (NCI-H23): 1.79 µM | LC50 (concentration killing 50% of initial cells) (NCI-H23): 7.13 µM | TGI (NCI-H23): 3.58 µM | GI50 (NCI-H460): 2.16 µM | LC50 (50% lethal concentration) (NCI-H460): 8.21 µM | TGI (NCI-H460): 4.21 µM | GI50 (HCC 2998): 2.1 µM | LC50 (net 50% loss of initial cells) (HCC 2998): 7.3 µM | TGI (HCC 2998): 3.91 µM | GI50 (HCT-15): 3.69 µM | TGI (HCT-15): 16.6 µM | CC50 (HCT-15; [3]): > 100 µM | GI50 (KM12): 1.98 µM | TGI (KM12): 3.66 µM | GI50 (SW-620): 1.97 µM | TGI (SW-620): 4.1 µM | GI50 (SF-268): 1.92 µM | TGI (SF-268): 3.72 µM | GI50 (SF-539): 1.79 µM | LC50 (concentration causing net 50% loss of initial cells) (SF-539): 5.9 µM | TGI (SF-539): 3.25 µM | GI50 (SNB-75): 2.23 µM | TGI (SNB-75): 8.83 µM | CC50 (SNB-75; [3]): 63.6 µM | GI50 (MDA-MB-435): 1.85 µM | TGI (MDA-MB-435): 3.92 µM | CC50 (MDA-MB-435; [3]): 8.32 µM | GI50 (SK-MEL-2): 11.9 µM | LC50 (SK-MEL-2): 81.1 µM | TGI (SK-MEL-2): 31 µM | GI50 (SK-MEL-28): 3.39 µM | TGI (SK-MEL-28): 12.3 µM | CC50 (SK-MEL-28; [3]): 52.9 µM | GI50 (UACC-62): 3.71 µM | LC50 (UACC-62): 43.4 µM | TGI (UACC-62): 14.4 µM | GI50 (IGROV-1): 2.58 µM | LC50 (net 50% loss of initial cells) (IGROV-1): 47.2 µM | TGI (IGROV-1): 14 µM | GI50 (OVCAR-3): 1.89 µM | LC50 (concentration giving 50% net loss of initial cells) (OVCAR-3): 6.77 µM | TGI (OVCAR-3): 3.58 µM | GI50 (OVCAR-4): 2.73 µM | LC50 (OVCAR-4): 40 µM | TGI (OVCAR-4): 8.48 µM | GI50 (NCI/ADR-RES): 2.7 µM | TGI (NCI/ADR-RES): 6.85 µM | CC50 (NCI/ADR-RES; [3]): 38.8 µM | GI50 (SK-OV-3): 3.63 µM | TGI (SK-OV-3): 10.4 µM | CC50 (SK-OV-3; [3]): 32.3 µM | GI50 (786-0): 2.25 µM | TGI (786-0): 4.52 µM | CC50 (786-0; [3]): 9.1 µM | GI50 (A498): 5.01 µM | TGI (A498): 20.5 µM | CC50 (A498; [3]): 61.4 µM | GI50 (RXF 393): 3.09 µM | LC50 (RXF 393): > 100 µM | TGI (RXF 393): 8.22 µM | GI50 (MCF7): 1.75 µM | LC50 (MCF7): 6.35 µM | TGI (MCF7): 3.33 µM
